UBC13 polyUb – human UBC13 polyubiquitination inhibition | P61088 | UBC13 polyubiquitin chain formation, TR-FRET | inhibition, % at 20 µM | 330,000 tested, 0.47% active; in the data active = inhibition above about 45%, passing the limit was not always enough
Target sequence (P61088 whole entry, looked up): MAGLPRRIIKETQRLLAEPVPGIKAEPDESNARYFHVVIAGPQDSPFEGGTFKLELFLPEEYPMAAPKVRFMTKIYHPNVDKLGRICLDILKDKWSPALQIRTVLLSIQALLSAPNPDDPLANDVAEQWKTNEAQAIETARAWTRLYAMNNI
Pemphigus Ab inh – blocks pemphigus antibody binding to human desmoglein-3; P32926; DSG3-coupled beads, scFv-anti-DSG3-GFP binding, flow cytometry; stronger effect = lower value; binding (percent of control), % at 10 µM; 310,000 tested, 0.48% active;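 active = binding more than 3 SD below its plate's average and above zero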;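 note: hits lower antibody fragment binding to DSG3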
MEKK3 PB1 HTS – MEKK3-MEK5 PB1 interaction, increase or decrease; binding response (% of control), % at 10 µM; 290,000 tested, 1.4% active; Q99759; bead-based flow cytometry, Alexa488-MEK5 binding to MEKK3; actives lie on both sides; 0 = blocked by unlabeled MEK5, 100 = vehicle; AID 1529;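 active = binding response more than 3 SD above or below the average of its plate-row segment, actives on both sides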;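 note: Alexa488 bead fluorescence after subtracting the streptavidin-only scavenger bead signal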
Target sequence (Q99759 whole entry, looked up): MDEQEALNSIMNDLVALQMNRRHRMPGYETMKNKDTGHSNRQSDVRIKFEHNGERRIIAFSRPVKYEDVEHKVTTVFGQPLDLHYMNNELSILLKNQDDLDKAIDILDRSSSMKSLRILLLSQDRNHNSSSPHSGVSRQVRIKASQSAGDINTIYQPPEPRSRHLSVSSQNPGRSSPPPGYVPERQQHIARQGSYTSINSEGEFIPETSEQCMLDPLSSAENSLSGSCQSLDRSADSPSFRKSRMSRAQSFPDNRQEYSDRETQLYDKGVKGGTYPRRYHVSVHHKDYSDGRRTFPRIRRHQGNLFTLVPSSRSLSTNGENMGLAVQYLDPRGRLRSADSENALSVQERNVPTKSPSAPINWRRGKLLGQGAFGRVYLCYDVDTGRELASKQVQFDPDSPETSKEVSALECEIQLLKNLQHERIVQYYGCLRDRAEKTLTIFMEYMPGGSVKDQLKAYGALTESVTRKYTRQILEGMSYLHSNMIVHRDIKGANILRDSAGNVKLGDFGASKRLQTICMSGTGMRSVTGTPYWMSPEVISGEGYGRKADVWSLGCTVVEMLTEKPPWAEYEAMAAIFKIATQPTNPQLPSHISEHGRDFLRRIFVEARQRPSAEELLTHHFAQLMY
MEKK2 mut-MEK5 – signal of MEK5 binding to mutant human MEKK2 PB1 domain. percent response, % at 10 µM. AID 1530. bead flow cytometry, Alexa488-MEK5 binding to MEKK2 mutant. 290,000 tested, 0.35% active; in the data active = percent response above about 24%, passing the limit was not always enough
MEKK2 WT-MEK5 – raises or lowers MEK5 binding to wildtype human MEKK2 PB1 domain. Q9Y2U5. bead flow cytometry, Alexa488-MEK5 binding to MEKK2 WT; actives lie on both sides. binding response (% of control), % at 10 µM. 290,000 tested, 1.1% active; in the data active = binding response below about 67% or above about 130%
Apaf-1 inh – blocks human Apaf-1 apoptosome activity; O14727; reconstituted apoptosome caspase-3 activity, DEVD-Rh110 fluorescence; inhibition, % at 20 µM; 330,000 tested, 0.71% active; AID 489030; active = inhibition of at least 40% at 20 µM;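 note: plate controls were DMSO wells for no effect and DEVD-CHO caspase inhibitor wells for full effect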
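System: reconstituted apoptosome with Apaf-1, cytochrome c, caspase-9, procaspase-3, dATP; Signal: Rh110 fluorescence intensity; Schedule: 30 min compound preincubation, 50 min activation, room temperature; Reagent: cytochrome c trigger plus (Z-DEVD)2-Rh110 caspase-3 substrate.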
MEKK2wt confirm – raises or lowers MEK5 binding to wildtype human MEKK2, retest; binding response (% of control), % at 10 µM; shares compounds with MEKK3 PB1 HTS; 5,900 tested, 2.4% active; bead flow cytometry, Alexa488-MEK5 binding to MEKK2 WT; actives lie on both sides; in the data active = binding response below about 16% or above about 210%; inactive = in between
MEKK2mut confirm – signal of MEK5 binding to mutant human MEKK2, retest; shares compounds with MEKK3 PB1 HTS; bead flow cytometry, Alexa488-MEK5 binding to MEKK2 mutant; percent response, % at 10 µM; 5,900 tested, 2% active; AID 1893; in the data active = percent response mostly above about 71%, no sharp cut-off; inactive = mostly below about 38%;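 note: higher means compound restores mutant binding toward wildtype level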
MEKK3 confirm – MEKK3-MEK5 PB1 inhibition, single concentration confirmation | shares compounds with MEKK3 PB1 HTS | bead flow cytometry, Alexa488-MEK5 binding to MEKK3; stronger effect = lower value | binding response (% of control), % at 10 µM | 5,900 tested, 1.8% active | AID 1894;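 active = binding response below 72% of control, or above a set upper limit, though filed actives all read lower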;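 note: 100% = DMSO only wells and 0% = binding blocked by excess unlabeled MEK5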
Numbers without * were called inactive; ? = inconclusive; · = not tested or not shown; [ ] = remark or other dose. Rows were chosen to be rich in hits. Some 3.2% of all compounds tested hit in one or more screens of this group.

SMILES | UBC13 polyUb | Pemphigus Ab inh | MEKK3 PB1 HTS | MEKK2 mut-MEK5 | MEKK2 WT-MEK5 | Apaf-1 inh | MEKK2wt confirm | MEKK2mut confirm | MEKK3 confirm
O=C(NCCc1c[nH]c2ccccc12)C1CCC(=O)N(CCc2cccc(F)c2)C1 (stereo not drawn) | -1.3 | 100.7 | 107.0 | 4.0 | 110.0 | -4.3 | · | · | ·
CCN1CCN(CC(O)COc2ccc3c(c2)CCC3)CC1 (stereo not drawn) | 10.1 | 100.2 | 121.0 | -1.0 | 103.0 | 3.7 | · | · | ·
c1ccc(-c2nc(-c3ccco3)n3ccccc23)cc1 | 10.0 | 108.2 | 92.0 | -1.0 | 58.0*[inhibitor] | 10.2 | 101.0 | -10.0 | 98.0
CC(C)(C)OC(=O)N1CCC(c2cc(=O)n3[nH]cc(C(=O)NC4CCCC4)c3n2)CC1 | -24.1 | 99.4 | 100.0 | 6.0 | 96.0 | 7.5 | · | · | ·
COc1ccccc1CCNC(=O)Cn1ccc2cc(S(=O)(=O)N3CCC(C)CC3)ccc21 | -12.2 | 101.3 | 101.0 | -4.0 | 100.0 | 14.1 | · | · | ·
O=C(Nc1ccnn1C1CCN(C2CCOCC2)CC1)c1cccc(F)c1 | -4.6 | ? | 104.0 | 4.0 | 106.0 | -3.8 | · | · | ·
O=C(Nc1ccc(Cl)cc1)NC1CCCCC1 | 1.5 | · | 1.0*[inhibitor] | -9.0 | -1.0*[inhibitor] | 4.0 | 64.0 | -9.0 | 95.0
CCOP(=O)(c1ccccc1)C(O)c1ccc(Br)cc1 (stereo not drawn) | -3.2 | 105.8 | 134.0* | 0.0 | 106.0 | -1.3 | 97.0 | -8.0 | 91.0
O=C(O)CC(NS(=O)(=O)c1c(F)cc(F)cc1Br)c1ccccc1Cl (stereo not drawn) | 0.9 | 117.3 | 115.0 | 279.0* | 114.0 | -0.5 | 101.0 | -7.0 | 98.0
CC1CCCCN1CCNC(=O)C1CCCN(c2ncnc3c2nc2n3CCCCC2)C1 (stereo not drawn) | 27.9 | 100.2 | 99.0 | -1.0 | 102.0 | 1.6 | · | · | ·
O=C(Nc1ccc2c(c1)[C@@H]1C[C@@H](CC(=O)N3CCOCC3)O[C@@H](CO)[C@@H]1O2)NC1CCCC1 | · | 100.2 | · | · | · | · | · | · | ·
Cc1ccc(-n2ncc3c(NNC(=O)Cc4ccccc4)ncnc32)cc1 | 9.4 | 106.5 | 143.0* | 1.0 | 108.0 | 13.6 | 104.0 | 9.0 | 106.0
CC(C)(c1ccccc1)c1ccc(OCCCN2CCNCC2)cc1 | 27.8 | 89.2 | 113.0 | 15.0 | 150.0* | 22.8 | 125.0 | 10.0 | 105.0
N/C(=N\OS(=O)(=O)c1ccc2ccccc2c1)c1cccnc1 | -1.5 | 83.2 | 83.0 | 1.0 | 104.0 | -13.3 | · | · | ·
Cc1ccc2c(c1)N(C(=O)CCC(=O)NC1CCCCCC1)CCO2 | -4.5 | 102.8 | 99.0 | -1.0 | 98.0 | -2.4 | · | · | ·
N#Cc1c(N)nc(SCc2ccncc2)c(C#N)c1-c1cccs1 | 25.5 | 105.7 | 83.0 | -6.0 | 92.0 | 13.9 | · | · | ·
Cc1ccccc1NC(=O)CSCCN1C(=O)c2ccccc2C1=O | 12.3 | 93.2 | 74.0*[inhibitor] | -1.0 | 97.0 | -4.3 | 98.0 | 0.0 | 99.0
CCOC(=O)N1CCN(C(=O)CN(c2ccccc2OC)S(=O)(=O)c2ccc(C)cc2)CC1 | -4.0 | 96.7 | 12.0*[inhibitor] | -25.0 | 18.0*[inhibitor] | -26.0 | 100.0 | 0.0 | 103.0
COc1ccc(OC)c(C=NNC(=O)NN=Cc2cc(OC)ccc2OC)c1 | · | 101.8 | · | · | · | · | · | · | ·
COCCNCC(=O)N1c2ccccc2Sc2ccccc21 | 10.3 | 116.1 | 104.0 | 12.0 | 109.0 | 2.6 | · | · | ·
Fc1ccccc1/C=N/Nc1ncnc2ccccc12 | -0.8 | 99.2 | 105.0 | 0.0 | 99.0 | -1.9 | · | · | ·
Oc1ccc(Cl)cc1-c1cc(-c2ccco2)[nH]n1 | 2.0 | 95.9 | 78.0*[inhibitor] | -16.0 | 88.0 | 17.8 | 97.0 | -12.0 | 92.0
COc1cc(/C=C2\SC(=S)N(N3CCOCC3)C2=O)cc(OC)c1OC | -0.7 | 94.3 | 141.0* | -1.0 | 91.0 | -7.5 | 100.0 | -1.0 | 104.0
CC(C)C(=O)Nc1ccc(N2CCCC2)c(Cl)c1 | 4.3 | 102.6 | 151.0* | 3.0 | 123.0 | 4.3 | 102.0 | -1.0 | 99.0
Cc1cc(NCCCN(C)C)n2nc(-c3cccs3)cc2n1 | 5.5 | 100.5 | 112.0 | 26.0* | 107.0 | -7.5 | 107.0 | -2.0 | 104.0
SMILES | UBC13 polyUb | Pemphigus Ab inh | MEKK3 PB1 HTS | MEKK2 mut-MEK5 | MEKK2 WT-MEK5 | Apaf-1 inh | MEKK2wt confirm | MEKK2mut confirm | MEKK3 confirm
C[C@H](NS(=O)(=O)c1ccc(Cl)c(Cl)c1)C(=O)OCc1cc(=O)n2cc(Br)ccc2n1 | -12.2 | 117.4 | 131.0* | 1.0 | 102.0 | 9.6 | 98.0 | 4.0 | 104.0
CCOc1ccc2nc(N3CCCC(C(=O)NCCCN4CCCCC4)C3)sc2c1 (stereo not drawn) | 17.0 | 97.8 | 98.0 | 3.0 | 109.0 | 8.0 | · | · | ·
CC(=O)c1ccc(-c2ccc(C(=O)Nc3nc(C)c(C(C)=O)s3)o2)cc1 | 3.4 | 106.4 | · | · | · | -13.6 | · | · | ·
CC(=O)c1cc2c(cc1NC(=O)CSc1ncccn1)OCO2 | · | 102.9 | · | · | · | · | · | · | ·
C/C=C(/C)C(=O)O[C@H]1[C@@H](O)c2c(ccc3ccc(=O)oc23)OC1(C)C | 6.7 | 107.5 | 123.0* | 11.0 | 101.0 | -5.8 | 103.0 | 8.0 | 100.0
Cn1c(SCC(=O)N2CCN(S(=O)(=O)c3ccc(Cl)cc3)CC2)nc2ccccc21 | -3.5 | · | 133.0* | 8.0 | 129.0 | 23.7 | 102.0 | 6.0 | 103.0
Nc1c(C(=O)C2CC2)sc2nc(-c3cccs3)cc(C(F)(F)F)c12 | -3.7 | ? | 95.0 | -1.0 | 59.0*[inhibitor] | 16.3 | 85.0 | -7.0 | 101.0
CC(C)c1cc(CN2C(C)COCC2C)cc(C(C)C)c1O (stereo not drawn) | · | 89.2 | · | · | · | · | · | · | ·
O=C(c1cc2cc(Cl)ccc2[nH]1)N1CCN(Cc2ccc3c(c2)OCO3)CC1 | -7.1 | 106.5 | 100.0 | -1.0 | 100.0 | 26.6 | · | · | ·
CCCNC(=O)OC[C@H]1O[C@H](CCO/N=C/C[C@@H]2C=C[C@H](OC(C)=O)[C@@H](COC(C)=O)O2)C=C[C@@H]1Oc1ccc(OC)cc1 | 14.1 | · | 98.0 | -2.0 | 102.0 | 5.4 | · | · | ·
Cc1cc(Sc2nc(N(C)C)nc(N(C)C)n2)nc(Cl)n1 | 4.6 | 109.7 | 137.0* | 5.0 | 121.0 | -2.1 | 107.0 | 1.0 | 103.0
CC(C)CNCC(=O)N1c2ccccc2Sc2ccccc21 | 0.7 | 99.8 | 2.0*[inhibitor] | -42.0 | 1.0*[inhibitor] | 1.3 | 71.0 | -9.0 | 91.0
